Measured values reported in PubChem BioAssay AID871 (The Scripps Research Institute Molecular Screening Center, 2007).
The whole screen tested about 190,000 compounds, of which about 1,800 (0.95%) were called active. What follows is part of a selection rich in actives, with near analogues and random picks from the rest. A number with no mark means an inactive call.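 How the source made its calls: active means activation above the screen-wide mean of compound activation plus 3 SD (cut at about 130% in these data); inactive means the rest.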

Assay: IL-6 driven STAT3 reporter potentiators, primary screen, U3A cells, luciferase, luminescence, MLSCN library (AID 871);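 further: 0% = background luminescence of wells with medium and substrate only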
Conditions: IL-6 STAT3-luciferase reporter, at 5.6 µM, stronger effect = higher value, 100% = signal with IL-6 EC80 alone
How it was run: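 Material: human STAT1-deficient U3A cells with stable STAT3-luciferase reporter / Probe or stimulus: IL-6 stimulus at 33 ng/mL final / Schedule: 1 h compound pre-exposure, 6 h IL-6 stimulation, 37 °C / Technique: luminescence / Read-out basis: percent of IL-6-only median luminescence / Control set: IL-6-only high control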

SMILES | activation (% of control)
COC(=O)/C(C#N)=C/c1occc1C | 94.2%
Oc1ccc(Cl)cc1/C=N/c1nc2ccccc2[nH]1 | 143% (active)
CCOC(=O)C1CCN(c2ncnc3c2oc2ccc(Br)cc23)CC1 | 141% (active)
CN(C)c1ccc(C=C2C(=O)OC3(CCCC3)OC2=O)cc1 | 103%
Cc1cccc(C(=O)N2CCc3c([nH]c4ccccc34)C2CC(C)C)n1 (configuration not stated) | 145% (active)
COc1cc(-c2nnn(CC(=O)NCc3ccccc3)n2)cc(OC)c1OC | 99.5%
Cc1ccnc(NS(=O)(=O)c2ccc(NC(=O)c3ccc(S(=O)(=O)N4CCOCC4)cc3)cc2)n1 | 100%
Cc1ccc(NC(=O)c2cc([N+](=O)[O-])ccc2Cl)c(O)c1 | 138% (active)
CCOC(=O)c1[nH]c2ccc(OC)cc2c1NC(=O)CCN1CCN(Cc2ccccc2)CC1 | 104%
O=C(O/N=C(/c1ccccc1)c1ccncc1)c1ccccc1[N+](=O)[O-] | 113%
COc1ccc(COC(=O)N/N=C(\C)CC(=O)Nc2ccc(Cl)cc2)cc1 | 101%
Cc1cc(C2=NNC(=Nc3ccc(S(=O)(=O)N4CCOCC4)cc3)SC2)c(C)n1CC1CCCO1 (configuration not stated) | 102%
COc1ccc2c(Cl)c(C(=O)NCc3ccco3)sc2c1 | 95.9%
CC(C(=O)N=Nc1c(O)n(C)c2ccc(Br)cc12)n1cnc2ccccc2c1=O (configuration not stated) | 121%
Cc1nc2ccccc2cc1O | 163% (active)
CCOC(=O)N1CCN(CCC(=O)Nc2cc(OC)ccc2OC)CC1 | 111%
CCOC(=O)CN(C)Cc1c[nH]c2ccccc12 | 137% (active)
Cc1ccc(C(=O)Nc2cccc3ncccc23)cc1[N+](=O)[O-] | 94.5%
COc1ccc(C2C(C(C)=O)=C(O)C(=O)N2c2nccs2)cc1 (configuration not stated) | 134% (active)
CCOc1cc(C(=O)N2CCc3cc(OC)c(OC)cc3C2)ccc1OC(F)F | 133% (active)
CCOc1ccc(-n2c(O)c(/C=N/c3ccnn3Cc3ccncc3)c3ccccc3c2=O)cc1 | 105%
Cc1cccc(Nc2nc3c(S(=O)(=O)c4ccccc4)nnn3c3ccccc23)c1C | 105%
COC(=O)c1[nH]c2ccccc2c1NC(=O)CN1CCCc2ccccc21 | 154% (active)
O=C(COC(=O)c1ccccn1)Nc1cccc2ccccc12 | 94.8%
Fc1ccc(-c2nnc(CSc3nnc(-c4ccc5c(c4)OCO5)o3)o2)cc1 | 102%

SMILES | activation (% of control)
O=C1NC(c2ccccc2)=NC1(Nc1ccccn1)C(F)(F)F (configuration not stated) | 100%
CCOc1ccc(-n2c(SCC(=O)NC3CCS(=O)(=O)C3)nnc2-c2cccnc2)cc1 (configuration not stated) | 99.7%
CCOC(=O)C1(Cc2cccc(OC)c2)CCN(C(C)COC)CC1 (configuration not stated) | 108%
CC(NC(=O)COC(=O)C1CCN(S(=O)(=O)c2ccccc2C(F)(F)F)CC1)c1ccccc1 (configuration not stated) | 106%
COc1cc2c(cc1OC)CN(C(=O)c1cc(=O)c3ccccc3o1)CC2 | 92.7%
O=C(NCC1CCCO1)/C(=C/c1ccc(Cl)cc1)NC(=O)c1ccccc1 (configuration not stated) | 88.2%
CC(=O)Nc1ccc(S(=O)(=O)N2CCN(c3ccc([N+](=O)[O-])c(NCCN4CCOCC4)c3)CC2)cc1 | 104%
Cc1cccc(C2c3[nH]c4ccccc4c3CCN2C(=O)c2cc(-c3cccn3C)n[nH]2)n1 (configuration not stated) | 134% (active)
Cc1sc2ncnc(Sc3nc4ccccc4s3)c2c1C | 135% (active)
c1ccc(-c2cn3cccnc3n2)cc1 | 91.9%
COc1ncnc2sc3c(c12)CCCC3 | 104%
CSc1nc(N(C)NC(=O)c2cccc(C)c2)c2ccccc2n1 | 139% (active)
CCc1nnc(NC(=O)[C@@H](NC(=O)c2cccc(C)c2)C(C)C)s1 | 101%
Cc1ccc(C(C)(C)C)c(OCCCCN2CCCC2)c1 | 95.5%
CSCCC(Nc1nc2ccccc2s1)C(=O)O (configuration not stated) | 99.7%
O=C(Nc1nnc(C2CC2)s1)C1=NN(C2CCS(=O)(=O)C2)C(=O)CC1 (configuration not stated) | 103%
C=CCOc1ccc(/C=N/NC(=O)C(C)Sc2ccccn2)cc1OCC (configuration not stated) | 106%
CC(=O)c1c(C)[nH]c(C(=O)Nc2cc(S(=O)(=O)N(C)C)ccc2C)c1C | 90.9%
COc1ccc2nc(Nc3nc4cc5c(cc4s3)OCCO5)sc2c1 | 93.3%
Cc1nccn1CCCNC(=O)CC1C(=O)NCCN1Cc1ccc(Cl)c(F)c1 (configuration not stated) | 100%
CSc1ccccc1C(=O)NCc1ccccc1 | 108%
COCc1ccc(C(=O)N2CCc3c([nH]c4ccccc34)C2c2ccccn2)s1 (configuration not stated) | 96.9%
Cc1sc2nc(CC(N)=O)[nH]c(=O)c2c1-c1ccccc1 | 96.5%
COc1ccc(C=Nc2cccc3ncccc23)cc1 | 109%
COc1ccc(C(=O)Nc2ccccc2C(=O)N/N=C/c2ccccc2OC)cc1 | 105%

SMILES | activation (% of control)
O=C(Nc1cc(C(F)(F)F)ccc1Cl)c1cc(C2CC2)on1 | 150% (active)
Cc1ccc(NC(=O)c2cc(-c3ccc(C)o3)nc3ccccc23)nc1 | 104%
Cn1cc(CN2CCCC(CO)C2)c(-c2ccc(Oc3ccccc3)cc2)n1 (configuration not stated) | 108%
CCOC(=O)c1c(/N=C/c2cc(C)ccc2O)sc2c1CCC2 | 99.7%
CSc1nc2sc3c(c2c(=O)[nH]1)CCc1ccccc1-3 | 136% (active)
CCCS(=O)(=O)N1CCC(CCOc2ccccc2)(C(=O)OCC)CC1 | 95.8%
COc1ccc(N2C(=O)CC(Nc3ccc(F)cc3)C2=O)c([N+](=O)[O-])c1 (configuration not stated) | 92.9%
O=C1NC2(CCCCCC2)C(=O)N1CCS(=O)(=O)Oc1ccccc1 | 104%
COc1ccccc1N1CCN(C(=O)CSc2nnc(-c3ccoc3C)o2)CC1 | 93.7%
C#CCCCc1nc2ccccc2c(=O)n1N | 96.4%
COc1ccc(/C=N/Nc2ncnc3sc4c(c23)CCCC4)cc1O | 147% (active)
Cc1ccc(OCC(=O)N/N=C/c2ccncc2)cc1 | 95.8%
CCN(CC)CCN(C(=O)c1ccc(N2C(=O)CCC2=O)cc1)c1nc2cc3c(cc2s1)OCO3 | 107%
CC(C(=O)O)n1cnc2sc3c(c2c1=O)CCCC3 (configuration not stated) | 102%
O=C(CSc1ncnc2scc(-c3ccccc3)c12)NCc1ccc2c(c1)OCO2 | 103%
CN(NC(=O)c1ccccc1)c1nc2ccccc2nc1C(F)(F)F | 96%
O=C(N/N=C/c1ccccn1)c1ccc(S(=O)(=O)N2CCCCCC2)cc1 | 104%
C=CCn1c(-c2sc(-c3ccccc3)nc2C)n[nH]c1=S | 94.6%
CCCCCCCCc1c(O)nc(-n2[nH]c(C)c(CCO)c2=O)[nH]c1=O | 102%
Cc1ccccc1OCCOc1ccc([N+](=O)[O-])cc1/C=N/n1cnnc1 | 111%
C=C(C)Cn1c(SCC(=O)NCc2ccco2)nc2sc3c(c2c1=O)CCC3 | 104%
C/C(=N\NC(=O)CCn1nc(C)cc1C)C(C)(C)C | 95.6%
COc1ccccc1N1CCN(C(=O)c2cc3c(-c4ccc(Cl)cc4)nn(C)c3s2)CC1 | 146% (active)
CC(=O)NCCC(=O)Nc1cc(S(=O)(=O)N2CCOCC2)ccc1N1CCOCC1 | 105%
CCOc1ccc(N=Cc2c(O)n(-c3cccc(C)n3)c(=O)c3ccccc23)cc1 | 78.3%

SMILES | activation (% of control)
O=C(CSc1ccccc1F)NC1CCS(=O)(=O)C1 (configuration not stated) | 95.7%
CCOC(=O)CNC(=O)/C=C/c1c(Cl)cccc1Cl | 86.6%
S=c1[nH]nc(-c2cccs2)n1/N=C/c1cccs1 | 109%
COc1ccc(C)cc1NC(=O)c1[nH]c(C)c(C(C)=O)c1C | 147% (active)
Cc1ccc(NC(=O)CN2CCc3ccccc3C2)cc1 | 99.5%
Cc1ccc(C(=O)N/C(=C\c2ccco2)C(=O)N2CCSCC2)cc1C | 109%
CCOP(=O)(OCC)C(Nc1cccc(C)c1)c1ccc(F)cc1 (configuration not stated) | 95.7%
CC1(C)C=C2[C@H]3CC[C@@H]4[C@@]5(C)CCC(=O)C(C)(C)[C@@H]5CC[C@@]4(C)[C@]3(C)CC[C@@]2(C(=O)O)CC1 | 99.9%
Cc1ccc(OCC(=O)N/N=C\c2ccco2)c(C)c1 | 92.2%
CSCCC(NC(=O)COc1ccccc1)C(=O)OCC(=O)c1cc2ccccc2o1 (configuration not stated) | 116%
CC(=O)c1ccc(NC(=O)C(C)N(C)CC(=O)Nc2ccccc2Cl)cc1 (configuration not stated) | 96.3%
CCCC(C)C(=O)OCC(=O)Nc1c(Br)cc(C)cc1Br (configuration not stated) | 102%
C/C(=N/NC(=O)c1ccc(NC(=O)c2ccc(F)cc2)cc1)c1ccccc1 | 85.3%
Cc1cc(=O)n2[nH]c(-c3sccc3-n3c(C)ccc3C)cc2n1 | 118%
CN1CCN(CCCCOc2ccccc2-c2ccccc2)CC1 | 96.6%
O=C(CC1NCCc2ccccc21)Nc1cccc(Cl)c1 (configuration not stated) | 100%
Cc1c(Cl)cnc(NC(=O)COC(=O)c2ccc(S(=O)(=O)NCc3ccco3)cc2)c1Cl | 103%
COc1ccc(CCNC(=O)COC(=O)Cc2cc(OC)c(OC)c(OC)c2)cc1 | 111%
O=C(CCc1nnc(CCCCc2ccccc2)o1)NC(c1cccnc1)C(F)(F)F (configuration not stated) | 104%
CCNCc1cc2cc(C)ccc2[nH]c1=O | 139% (active)
CCn1c(Cc2ccccc2)nnc1SCc1nc2ccccc2c(=O)[nH]1 | 107%
Cc1nn(Cc2ccc(Cl)c(Cl)c2)c(C)c1NC(=O)c1cc(C2CC2)on1 | 92.8%
